SMILES strings stand for the structures.

For orientation: inhibition means the drop in the measured response relative to a control, in per cent.

For the first experiment, the species on record is Mus musculus. Put plainly: Analgesic activity in Swiss mouse assessed as reaction time after 60 mins by hot plate test. The class given is functional.
Conditions: not given
The method, boiled down:
(§1)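 Swiss mice of both sexes, 25–30 g, were housed at 22 ± 1 °C on a 12 h light/dark cycle with free access to diet and water. Hot-plate testing followed Turner's method.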
Take `O=c1[nH]c(=S)[nH]c2nc3c(c(-c4ccccc4)c12)CCC/C3=C\c1ccccc1`: the Activity was determined as 2.65 s.

In the next experiment the test system is Rattus norvegicus. Kind of experiment: Antiinflammatory activity in Sprague-Dawley rat assessed as inhibition of carrageenan-induced paw edema after 3 hrs. The class given is functional.
Conditions: not given
A digest of the protocol:
(§2)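 Adult female Sprague-Dawley rats, 150–180 g, were used (n = 6 per group). Paw volume increase after carrageenan was read at 1, 2, 3 and 4 h. % edema inhibition was calculated against untreated controls. The reference drug was given orally at 10 mg/kg as an aqueous suspension.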
On the technique in general: In the carrageenan paw model, swelling and tenderness develop within hours.
As for `O=c1[nH]c(=S)[nH]c2nc3c(c(-c4ccccc4)c12)CCC/C3=C\c1ccccc1`, the “inhibition (INH)” value was 27.54%.

The next experiment has as its system Rattus norvegicus. Kind of experiment: Antiinflammatory activity in Sprague-Dawley rat assessed as inhibition of carrageenan-induced paw edema after 4 hrs. The class given is functional.
Conditions: not given
A digest of the protocol:
as §2
Consider `O=c1[nH]c(=S)[nH]c2nc3c(c(-c4ccccc4)c12)CCC/C3=C\c1ccccc1`, for which the “inhibition (INH)” value is 25%.

In the next experiment the test system is Pseudomonas aeruginosa. Kind of experiment: Antibacterial activity against Pseudomonas aeruginosa ATCC 10145 at 100 ug/disk after 24 to 48 hrs by agar disk diffusion method. The class given is functional. To be noted: read-out: DIZ. A digest of the protocol:
(§3)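 Agar disc diffusion used sterile 5 mm filter-paper discs loaded with 100 µg per disc, with DMSO as solvent. Plates were incubated 24–28 h at 37 °C and inhibition zone diameters measured: 6–10 mm slight, 11–15 mm moderate, >15 mm high. For MIC, discs carried varying amounts, and MIC was the lowest amount giving no visible growth.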
(A growth-free zone around the sample is the usual read-out of agar diffusion tests.)
On to `O=C(O)c1cn(C2CC2)c2cc(N3CCNCC3)c(F)cc2c1=O` [CIPROFLOXACIN], for which the zone of inhibition at 100 µg/disc is 24 mm.

Regarding `O=c1[nH]c(=S)[nH]c2nc3c(c(-c4ccccc4)c12)CCC/C3=C\c1ccccc1`, the zone of inhibition at 100 µg/disc stood at 15 mm.

System in another experiment: not listed separately
Put plainly: Antioxidant activity assessed as inhibition of ABTS-oxidation in 0.1 M phosphate buffer at pH 7.
Conditions: not given
The class given is functional. A digest of the protocol:
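ABTS (60 µM, 2 mL) was mixed with MnO2 (25 mg/mL) in 0.1 M phosphate buffer pH 7, then shaken, centrifuged and filtered. Radical solution A734 was set to about 0.5. MeOH/buffer served as negative control.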
`O=c1[nH]c(=S)[nH]c2nc3c(c(-c4ccccc4)c12)CCC/C3=C\c1ccccc1`: the inhibition came out at 44.4%.

For another experiment, the system named is Rattus norvegicus. Kind of experiment: Antiinflammatory activity in Sprague-Dawley rat assessed as inhibition of carrageenan-induced paw edema after 1 hr. The class given is functional.
Conditions: not given
A digest of the protocol: as §2
For `O=c1[nH]c(=S)[nH]c2nc3c(c(-c4ccccc4)c12)CCC/C3=C\c1ccccc1`, the “inhibition (INH)” value worked out at 31.25%.

For the next experiment, the system named is Candida albicans. Put plainly: Antimicrobial activity against Candida albicans ATCC 14053 at 100 ug/disk after 5 days by agar disk diffusion method. The class given is functional. To be noted: ATCC 14053, 120 h, read-out: DIZ.
Regarding `CC(=O)N1CCN(c2ccc(OCC3COC(Cn4ccnc4)(c4ccc(Cl)cc4Cl)O3)cc2)CC1` (stereo not given) [KETOCONAZOLE], the zone of inhibition at 100 µg/disc was 21 mm.

On to `O=c1[nH]c(=S)[nH]c2nc3c(c(-c4ccccc4)c12)CCC/C3=C\c1ccccc1`, for which the zone of inhibition at 100 µg/disc is 11 mm.

In a further experiment the test system is Nucleic Acid. Kind of experiment: Inhibition of bleomycin-induced DNA damage assessed as absorbance at 532 nm after 1 hr at 37 degC. The class given is nucleic-acid assay.
Conditions: not given
The method, boiled down:
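The 0.5 mL reaction contained calf thymus DNA (0.5 mg/mL), bleomycin sulfate (0.05 mg/mL), MgCl2 (5 mM), FeCl3 (50 µM) and compound at varying concentrations. After 1 h at 37 °C, the reaction was stopped with EDTA. TBA (1%) and HCl (25%) were added, followed by 10 min at 80 °C. After centrifugation, DNA damage was read as A532.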
In the case of `O=C1O[C@H]([C@@H](O)CO)C(O)=C1O` [ASCORBIC ACID], the deltaA was determined as 0.026.

Another experiment has as its system Rattus norvegicus. Kind of experiment: Antiinflammatory activity in Sprague-Dawley rat assessed as inhibition of carrageenan-induced paw edema after 2 hrs. The class given is functional.
Conditions: not given
The method, boiled down:
as §2
In the case of `O=c1[nH]c(=S)[nH]c2nc3c(c(-c4ccccc4)c12)CCC/C3=C\c1ccccc1`, the “inhibition (INH)” value was determined as 24%.

For the next experiment, the species on record is Mus musculus. Kind of experiment: Analgesic activity in Swiss mouse assessed as reaction time after 30 mins by hot plate test. The class given is functional.
Conditions: not given
A digest of the protocol: as §1
(Hot-plate and tail-flick tests time the reaction to a heat stimulus.)
Consider `O=c1[nH]c(=S)[nH]c2nc3c(c(-c4ccccc4)c12)CCC/C3=C\c1ccccc1`, for which the Activity came out at 2.7 s.

The next experiment is filed under the species Mus musculus. Kind of experiment: Analgesic activity in Swiss mouse assessed as reaction time after 90 mins by hot plate test. The class given is functional.
Conditions: not given
The method, boiled down:
as §1
Regarding `O=c1[nH]c(=S)[nH]c2nc3c(c(-c4ccccc4)c12)CCC/C3=C\c1ccccc1`, the Activity came out at 2.583 s.

Another experiment concerns Escherichia coli. Kind of experiment: Antibacterial activity against Escherichia coli ATCC 23566 at 100 ug/disk after 24 to 48 hrs by agar disk diffusion method. Conditions: read-out: DIZ. The class given is functional. The method, boiled down: as §3
Take `O=c1[nH]c(=S)[nH]c2nc3c(c(-c4ccccc4)c12)CCC/C3=C\c1ccccc1`: the zone of inhibition at 100 µg/disc stood at 17 mm.

For another experiment, the system named is Staphylococcus aureus. Kind of experiment: Antibacterial activity against Staphylococcus aureus ATCC 25923 at 100 ug/disk after 24 to 48 hrs by agar disk diffusion method. The class given is functional. To be noted: read-out: DIZ. A digest of the protocol: as §3
Consider `O=C(O)c1cn(C2CC2)c2cc(N3CCNCC3)c(F)cc2c1=O` [CIPROFLOXACIN], for which the zone of inhibition at 100 µg/disc came to 24 mm.

As for `O=c1[nH]c(=S)[nH]c2nc3c(c(-c4ccccc4)c12)CCC/C3=C\c1ccccc1`, the zone of inhibition at 100 µg/disc was determined as 14 mm.

System in another experiment: not listed separately
Kind of experiment: Antioxidant activity in Sprague-Dawley rat erythrocytes assessed as ABTS-induced hemolysis after 1 hr. The class given is functional, Erythrocyte. On the set-up: concentration or dose not given beside the values.
Conditions: not given
As to `O=C1O[C@H]([C@@H](O)CO)C(O)=C1O` [ASCORBIC ACID], the Activity came to 3.93%.

In the case of `O=c1[nH]c(=S)[nH]c2nc3c(c(-c4ccccc4)c12)CCC/C3=C\c1ccccc1`, the Activity came to 35.75%.

The next experiment deals with Aspergillus fumigatus. Put plainly: Antimicrobial activity against Aspergillus fumigatus ATCC 96918 at 100 ug/disk after 5 days by agar disk diffusion method. Conditions: ATCC 96918, 120 h, read-out: DIZ. The class given is functional.
For `CC(=O)N1CCN(c2ccc(OCC3COC(Cn4ccnc4)(c4ccc(Cl)cc4Cl)O3)cc2)CC1` (stereo not given) [KETOCONAZOLE], the zone of inhibition at 100 µg/disc came out at 19 mm.

`O=c1[nH]c(=S)[nH]c2nc3c(c(-c4ccccc4)c12)CCC/C3=C\c1ccccc1`: the zone of inhibition at 100 µg/disc came out at 13 mm.

The record behind these values is ChEMBL document CHEMBL1137720, “New acyclic nucleosides analogues as potential analgesic, anti-inflammatory, anti-oxidant and anti-microbial derived from pyrimido[4,5-b]quinolines” (2009).
